Experimental data published in ChEMBL document CHEMBL2157878, “In vitro cellular uptake and dimerization of signal transducer and activator of transcription-3 (STAT3) identify the photosensitizing and imaging-potential of isomeric photosensitizers derived from chlorophyll-a and bacteriochlorophyll-a” (J Med Chem, 2011).
Active and inactive are the calls of the source. No cut-off for these calls is given here.

Experiments:
[1] = Drug uptake in human BCC1 cells assessed as deposition in mitochondria at 200 nM after 30 mins by phase contrast microscopy; format: ADME; details: bcc1, 0.5 h, 0.2 µM
Summary of the method: (§1)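 BCC1 cells in subconfluent culture, washed and incubated 30 min in serum-free DMEM with 200 nM PS. Washed free of PS and imaged at 640X under phase contrast and HPPH fluorescence (Ex 410/40, Em 675/750 nm). Cell PS also quantified by solubilising cells and reading fluorescence (Ex 415, Em 667 nm).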

[2] = Drug uptake in human BCC1 cells assessed as deposition in mitochondria at 200 nM after 30 mins by HPPH fluorescence spectrophotometry; format: ADME; details: bcc1, 0.5 h, 0.2 µM; summary of the method: as §1
BCC1 [3] = assay: Reduction in EGFR levels in human BCC1 cells after 9 mins by Western blotting in presence of 665 nm laser light; format: functional, cell-based
Summary of the method: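 BCC1 cells were incubated 2 h in serum-free DMEM with 2-fold serially diluted photosensitizer, washed, and illuminated with 665 nm light for 9 min (3 J/cm²). They were extracted immediately in RIPA buffer. Extracts (20 μg protein) were run on 6–10% SDS gels and immunoblotted for STAT3, EGFR, p38 and P-p38 with ECL detection. STAT3 crosslinking was scored as percent conversion of monomer into dimer form I.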

[4] = target: MAP kinase p38 (Homo sapiens) (UniProt O15264+Q15759+Q16539+P53778); assay: Activation of p38 MAPK in human BCC1 cells assessed as dimerization of STAT3 after 9 mins by Western blotting in presence of 665 nm laser light; format: cell-based
Summary of the method: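 Subconfluent BCC1 cells, 2 h in serum-free DMEM with 2-fold serially diluted PS, then 665 nm dye-laser light for 9 min at 37°C (3 J/cm²) in serum-free medium. Cells extracted immediately and lysed in RIPA. 20 μg protein run on 6–10% SDS gels and immunoblotted for STAT3, p38/P-p38 and EGFR with ECL detection. Crosslinking given as % monomeric STAT3 converted to dimer form I.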

BCC1 [5] = assay: Induction of apoptosis in human BCC1 cells assessed as survival after 24 hrs by trypan blue assay; format: functional, cell-based
Summary of the method: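 BCC1 cells were loaded for 2 h in serum-free DMEM with 2-fold serial dilutions of photosensitizer. After washing, they were illuminated in serum-free medium at 37° with 665 nm dye-laser light for 9 min (3 J/cm²). Cells were then cultured 24 h in DMEM/10% FCS and trypsinized. Trypan blue-excluding cells were counted by hemocytometer and expressed relative to untreated controls.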

[6] = Drug uptake in human BCC1 cells assessed as deposition in mitochondria at 3.2 uM after 30 mins by HPPH fluorescence spectrophotometry; format: ADME; details: bcc1, 0.5 h
Summary of the method: (§2)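 BCC1 cells incubated 30 min in serum-free DMEM with 3.2 μM or 0.2 μM PS, washed, and imaged at 640X under phase contrast or HPPH fluorescence. Cultures then kept a further 4 h in PS- and serum-free DMEM and imaged again under the same conditions to follow subcellular redistribution.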

[7] = Drug uptake in human BCC1 cells assessed as deposition in mitochondria at 3.2 uM after 30 mins by phase contrast microscopy; format: ADME; details: bcc1, 0.5 h; summary of the method: as §2
[8] = Drug uptake in human BCC1 cells assessed as subcellular localization at 3.2 uM after 4 hrs by HPPH fluorescence spectrophotometry; format: ADME, cell-based; details: bcc1, 4 h; summary of the method: as §2
[9] = Drug uptake in human BCC1 cells assessed as subcellular localization at 3.2 uM after 4 hrs by phase contrast microscopy; format: ADME, cell-based; details: bcc1, 4 h; summary of the method: as §2
Colon 26 [10] = assay: Antitumor activity against mouse Colon 26 cells xenografted in parenterally dosed BALB/c mouse assessed as tumor cure at 1 umol/kg after 24 hrs followed by illumination with 128 J/cm'2, 14 mW/cm'2 laser light measured after 60 days; format: functional
Summary of the method: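 Subcutaneous Colon26 tumours in BALB/c mice (10/group), dosed at 4–5 mm diameter with 1 μmol/kg PS. At 24 h, unanaesthetised restrained mice received laser light to the tumour (665, 660 or 674 nm by compound; 128 J/cm², 14 mW/cm²). Tumours measured daily (V = L·W²/2). Cure means no palpable tumour by day 60–90. Euthanasia at 400 mm³.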

[11] = Drug uptake in human BCC1 cells at 200 nM after 30 mins by fluorescent microscopy; details: bcc1, 30 min, 0.2 µM
BCC1 [12] = assay: Increase in STAT3 cross linking level in human BCC1 cells assessed as dimerization of STAT3 after 9 mins by Western blotting in presence of 665 nm light
[13] = test system: BCC1 cells (Homo sapiens); assay: Ratio of drug uptake in human BCC1 cells in serum free medium to drug uptake in human BCC1 cells in medium containing 10% fetal calf serum by fluorescent microscopy
[14] = Photostability of the compound in 17% bovine calf serum assessed as rate of photobleaching at 6.5 uM after 20 to 22 mins in presence of light (75 mW/cm'2); format: ADME; details: cattle, read-out: Drug degradation
Summary of the method: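 Equimolar (6.5 μM) photosensitizer solutions in 17% bovine calf serum were irradiated at 75 mW/cm². Absorption spectra were recorded at successive time points, and the normalized long-wavelength absorbance was plotted against time to follow photobleaching.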

[15] = Drug uptake in human BCC1 cells at 200 nM incubated for 30 mins measured after 4 to 24 hrs by fluorescent microscopy; format: ADME, cell-based; details: bcc1, 0.5 h, 0.2 µM
[16] = Drug uptake in human BCC1 cells assessed as deposition in mitochondria at 0.2 uM after 30 mins by HPPH fluorescence spectrophotometry; format: ADME; details: bcc1, 0.5 h; summary of the method: as §1
[17] = Drug uptake in human BCC1 cells assessed as deposition in mitochondria at 0.2 uM after for 30 mins by phase contrast microscopy; format: ADME; details: bcc1, 0.5 h; summary of the method: as §1
[18] = Drug uptake in human BCC1 cells assessed as subcellular localization at 0.2 uM after 4 hrs by HPPH fluorescence spectrophotometry; format: ADME, cell-based; details: bcc1, 4 h; summary of the method: as §2
[19] = Drug uptake in human BCC1 cells assessed as subcellular localization at 0.2 uM after 4 hrs by phase contrast microscopy; format: ADME, cell-based; details: bcc1, 4 h; summary of the method: as §2
Colon 26 [20] = assay: Photosensitizing activity in mouse Colon 26 assessed as cell viability at 0.3 uM after 24 hrs followed by illumination with 665 nm laser light and 48 hrs incubation in dark by MTT assay; format: functional, cell-based
Summary of the method: (§3)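 Colon26 cells, 3×10³/well in RPMI/10% FCS, were incubated 24 h in the dark with photosensitizer at 0.3 μM or 0.0625 μM. Medium was replaced with drug-free complete medium before illumination at 0–4 J/cm², 3.2 mW/cm², at each compound's peak wavelength (660, 665 or 674 nm). After 48 h in the dark, MTT was added for the last 4 h and absorbance read at 570 nm. Four replicate wells per condition, three independent experiments.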

Colon 26 [21] = assay: Photosensitizing activity in mouse Colon 26 assessed as cell viability at 0.0625 uM after 24 hrs followed by illumination with 665 nm laser light and 48 hrs incubation in dark by MTT assay in presence of serum; format: functional, cell-based; summary of the method: as §3
Colon 26 [22] = assay: Drug uptake in mouse Colon 26 cells at 400 nM after 24 hrs by flow cytometry; format: ADME, cell-based; details: colon 26, 24 h, 0.4 µM
Summary of the method: (§4)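 Colon26 cells seeded at 0.33×10⁶ per well and grown overnight, then given 100–800 nM PS in triplicate at 37°C, with no-PS wells for autofluorescence. Harvested by trypsin, spun cold, and run on flow cytometry (Ex 633 nm, Em 730±45 nm, 10,000 events). Value is mean fluorescence of triplicates minus autofluorescence.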

Colon 26 [23] = assay: Drug uptake in mouse Colon 26 cells at 800 nM after 24 hrs by flow cytometry; format: ADME, cell-based; details: colon 26, 24 h, 0.8 µM; summary of the method: as §4
Liver = assay: Drug uptake in parenterally dosed BALB/c mouse liver xenografted with mouse Colon 26 cells after 72 hrs by PET analysis; format: ADME, organism-based; details: in vivo
Summary of the method: (§5)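 Tumor-bearing BALB/c mice (Colon26, subcutaneous) received ¹²⁴I-labeled photosensitizer via the tail vein at 15–50 μCi. Three mice per time point were sacrificed at 24, 48 and 72 h. Organs were removed, weighed and counted in a γ-well counter. Uptake was expressed as %ID/g tissue.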

Spleen = assay: Drug uptake in parenterally dosed BALB/c mouse spleen xenografted with mouse Colon 26 cells after 72 hrs by PET analysis; format: ADME, organism-based; details: in vivo; summary of the method: as §5
Intestine = assay: Drug uptake in parenterally dosed BALB/c mouse intestine xenografted with mouse Colon 26 cells after 72 hrs by PET analysis; format: ADME, organism-based; details: in vivo, other; summary of the method: as §5
Mus musculus [24] = assay: Drug uptake in BALB/c mouse xenografted with mouse Colon 26 cells at 1 umol/kg, iv after 24 hrs by fluorescence imaging; format: ADME, organism-based; details: in vivo
Summary of the method: (§6)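 BALB/c mice (3/group) with Colon26 tumours (1×10⁶ cells s.c., right axilla, grown to 4–5 mm) were shaved and given 1.0 μmol/kg PS i.v. Whole-body fluorescence imaged under ketamine/xylazine at 24, 48 and 72 h: 540/40 nm illumination, long-pass emission filter, spectral unmixing of autofluorescence. Read-out is mean intensity of a 20 mm tumour ROI (AU), mean ± SD of 3 mice.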

Mus musculus [25] = assay: Drug uptake in BALB/c mouse xenografted with mouse Colon 26 cells at 1 umol/kg, iv after 48 hrs by fluorescence imaging; format: ADME, organism-based; details: in vivo; summary of the method: as §6
Mus musculus [26] = assay: Drug uptake in BALB/c mouse xenografted with mouse Colon 26 cells at 1 umol/kg, iv after 72 hrs by fluorescence imaging; format: ADME, organism-based; details: in vivo; summary of the method: as §6
[27] = Drug uptake in BALB/c mouse tumor xenografted with mouse Colon 26 cells at 1 umol/kg, iv after 24 hrs by fluorescence imaging; format: ADME, organism-based, Neoplasm; details: in vivo; summary of the method: as §6
Zone of skin = assay: Drug uptake in skin of BALB/c mouse xenografted with mouse Colon 26 cells measured after removal of tumor at 1 umol/kg, iv after 24 hrs by fluorescence imaging; format: ADME, organism-based; details: in vivo
Summary of the method: (§7)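 BALB/c mice carried subcutaneous Colon26 tumors (1×10⁶ cells, right posterior axilla) grown to 4–5 mm and were given 1 μmol/kg i.v. At 24 h the tumor was surgically removed and imaged, and the skin flap was imaged separately. Excitation was 540/40 nm with long-pass emission, followed by spectral unmixing of autofluorescence.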

[28] = Drug uptake in tumor of BALB/c mouse xenografted with mouse Colon 26 cells at 1 umol/kg, iv after 24 hrs by fluorescence imaging; format: ADME, organism-based, Neoplasm; details: in vivo; summary of the method: as §7

SMILES | Drug uptake [1] | Drug uptake [2] | Activity (BCC1 [3]) | Activity [4] | Activity (BCC1 [5]) | Activity (Colon 26 [10]) [%] | Activity (BCC1 [12]) | Ratio [13] | degraded at 6.5 µM [14] [%] | Drug uptake [15] | Activity (Colon 26 [21]) | Drug uptake (Colon 26 [22]) | Drug uptake (Colon 26 [23]) | Drug uptake (Mus musculus [24]) | Drug uptake (Mus musculus [25]) | Drug uptake (Mus musculus [26]) | Drug uptake [27] | Drug uptake (Zone of skin) | Drug uptake [28] | also measured
CCC1=C(C)c2cc3[nH]c(cc4nc(c5c6[nH]c(cc1n2)c(C)c6C(=O)C5)C(CCC(=O)OC)[C@@H]4C)c(C)c3C(C)OCc1cccc(I)c1 (stereo partly drawn) | Active | Active | Active | Active | Dose-dependent effect | 20 | Active | 5 | – | – | – | – | – | – | – | – | – | – | – | Drug uptake [6]: Active; Drug uptake [7]: Active; Drug uptake [8]: Active; Drug uptake [9]: Active; Drug uptake [11]: Active
CCC1=C(C)c2cc3[nH]c(cc4nc(c5c6[nH]c(cc1n2)c(C)c6C(=O)C5)C(CCC(=O)O)[C@@H]4C)c(C)c3C(C)OCc1cccc(I)c1 (stereo partly drawn) | Active | Active | Active | Active | Dose-dependent effect | – | Active | 4 | 50 | Active | Active | Active | Active | Active | Active | Active | Active | Not Active | Active | Drug uptake [16]: Active; Drug uptake [17]: Active; Drug uptake [18]: Active; Drug uptake [19]: Active; Activity (Colon 26 [20]): Active; Drug uptake (Liver): Active; Drug uptake (Spleen): Active; Drug uptake (Intestine): Active
CC[C@H]1c2cc3[nH]c4c(c5nc(cc6[nH]c(cc(n2)[C@@H]1C)c(C(C)OCc1cccc(I)c1)c6C)C(C)=C5CCC(=O)O)CC(=O)c4c3C (stereo partly drawn) | Active | Active | Active | Active | Dose-dependent effect | 60 | Active | 4 | 50 | Active | Active | Active | Active | Active | Active | Active | Active | Not Active | Active | –
